Here are results for nine molecules from ChEMBL document CHEMBL1138664, “Discovery of the pyrrolo[2,1-f][1,2,4]triazine nucleus as a new kinase inhibitor template” (J Med Chem, 2004).

pIC50: −log10 of the molar value.

In experiment [1] the target is Epidermal growth factor receptor (Homo sapiens, UniProt P00533). In words: In vitro inhibition of Epidermal growth factor receptor.
A short description of experiment [2]: Compound was tested for its inhibitory effect on the proliferation of the colon adenocarcinoma cell line DiFi. The conditions noted are these: Homo sapiens.
Experiment [3] has as its target Epidermal growth factor receptor and ErbB2 (HER1 and HER2) (Homo sapiens, UniProt P04626+P00533). The experiment can be described thus: Inhibition of EGF-stimulated human umbilical vein endothelial cell proliferation. The format is functional, cell-based. The procedure, abridged:
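Primary HUVECs (passage ≤3) seeded 2 × 10^3/well on collagen IV in minimal medium, 1% heat-inactivated FBS, 24 h; compound dilutions added with EGF 5 ng/mL; 48 h later 3H-thymidine 0.5 µCi, further 24 h. IC50 = concentration giving 50% less tritium incorporation than untreated EGF-stimulated cells, from dose-response curves.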

For experiment [4], the target named is Vascular endothelial growth factor receptor (Homo sapiens, UniProt P17948+P35916+P35968). The experiment can be described thus: Inhibition of VEGF-stimulated human umbilical vein endothelial cell proliferation. The format is functional, cell-based. The procedure, abridged: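 HUVECs under passage 3, plated 2 × 10^3/well in minimal medium with 1% heat-inactivated FBS on collagen IV; after 24 h, VEGF 80 ng/mL and serial compound dilutions; 3H-thymidine pulse (0.5 µCi) at 48 h for 24 h. IC50 as concentration halving thymidine uptake relative to untreated VEGF-stimulated cells.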

In experiment [5] the target is Vascular endothelial growth factor receptor 2 (Homo sapiens, UniProt P35968). The experiment can be described thus: In vitro inhibition of Vascular endothelial growth factor receptor 2.
Chain of Vascular endothelial growth factor receptor 2 (P35968 whole entry): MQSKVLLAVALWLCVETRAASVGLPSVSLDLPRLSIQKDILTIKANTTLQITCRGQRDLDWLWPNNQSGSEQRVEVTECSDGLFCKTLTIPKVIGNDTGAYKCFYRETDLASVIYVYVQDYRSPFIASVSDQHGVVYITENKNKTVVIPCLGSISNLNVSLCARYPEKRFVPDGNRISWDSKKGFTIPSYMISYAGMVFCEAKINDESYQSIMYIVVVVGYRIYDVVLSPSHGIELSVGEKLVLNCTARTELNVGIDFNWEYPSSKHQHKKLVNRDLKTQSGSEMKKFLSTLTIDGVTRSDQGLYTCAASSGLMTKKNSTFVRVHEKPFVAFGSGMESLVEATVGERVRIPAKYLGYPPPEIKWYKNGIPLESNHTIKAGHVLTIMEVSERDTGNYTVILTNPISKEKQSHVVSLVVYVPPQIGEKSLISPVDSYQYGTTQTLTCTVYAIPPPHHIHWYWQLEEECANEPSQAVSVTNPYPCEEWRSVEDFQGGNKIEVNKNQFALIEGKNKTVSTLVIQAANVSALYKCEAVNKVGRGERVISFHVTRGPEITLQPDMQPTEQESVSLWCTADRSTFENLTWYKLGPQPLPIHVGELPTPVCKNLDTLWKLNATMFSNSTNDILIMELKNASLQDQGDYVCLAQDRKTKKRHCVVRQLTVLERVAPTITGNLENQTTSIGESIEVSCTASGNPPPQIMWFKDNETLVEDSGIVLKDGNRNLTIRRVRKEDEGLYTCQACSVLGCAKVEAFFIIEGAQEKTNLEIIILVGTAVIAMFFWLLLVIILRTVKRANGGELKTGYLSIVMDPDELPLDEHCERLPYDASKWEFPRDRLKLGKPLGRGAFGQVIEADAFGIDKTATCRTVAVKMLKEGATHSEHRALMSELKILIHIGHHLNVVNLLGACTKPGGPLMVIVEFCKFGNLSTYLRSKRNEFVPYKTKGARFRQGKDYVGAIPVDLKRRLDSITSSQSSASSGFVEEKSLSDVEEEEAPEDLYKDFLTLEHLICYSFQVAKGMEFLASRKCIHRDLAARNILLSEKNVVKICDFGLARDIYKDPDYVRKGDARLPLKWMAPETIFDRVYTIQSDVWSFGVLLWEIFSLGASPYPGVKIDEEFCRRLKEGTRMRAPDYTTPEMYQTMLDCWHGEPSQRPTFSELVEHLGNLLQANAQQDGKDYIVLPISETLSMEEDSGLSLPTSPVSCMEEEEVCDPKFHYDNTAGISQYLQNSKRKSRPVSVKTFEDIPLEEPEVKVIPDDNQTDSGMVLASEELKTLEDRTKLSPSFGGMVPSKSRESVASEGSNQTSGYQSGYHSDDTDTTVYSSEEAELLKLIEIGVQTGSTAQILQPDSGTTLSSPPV

Chain of Epidermal growth factor receptor (P00533 whole entry): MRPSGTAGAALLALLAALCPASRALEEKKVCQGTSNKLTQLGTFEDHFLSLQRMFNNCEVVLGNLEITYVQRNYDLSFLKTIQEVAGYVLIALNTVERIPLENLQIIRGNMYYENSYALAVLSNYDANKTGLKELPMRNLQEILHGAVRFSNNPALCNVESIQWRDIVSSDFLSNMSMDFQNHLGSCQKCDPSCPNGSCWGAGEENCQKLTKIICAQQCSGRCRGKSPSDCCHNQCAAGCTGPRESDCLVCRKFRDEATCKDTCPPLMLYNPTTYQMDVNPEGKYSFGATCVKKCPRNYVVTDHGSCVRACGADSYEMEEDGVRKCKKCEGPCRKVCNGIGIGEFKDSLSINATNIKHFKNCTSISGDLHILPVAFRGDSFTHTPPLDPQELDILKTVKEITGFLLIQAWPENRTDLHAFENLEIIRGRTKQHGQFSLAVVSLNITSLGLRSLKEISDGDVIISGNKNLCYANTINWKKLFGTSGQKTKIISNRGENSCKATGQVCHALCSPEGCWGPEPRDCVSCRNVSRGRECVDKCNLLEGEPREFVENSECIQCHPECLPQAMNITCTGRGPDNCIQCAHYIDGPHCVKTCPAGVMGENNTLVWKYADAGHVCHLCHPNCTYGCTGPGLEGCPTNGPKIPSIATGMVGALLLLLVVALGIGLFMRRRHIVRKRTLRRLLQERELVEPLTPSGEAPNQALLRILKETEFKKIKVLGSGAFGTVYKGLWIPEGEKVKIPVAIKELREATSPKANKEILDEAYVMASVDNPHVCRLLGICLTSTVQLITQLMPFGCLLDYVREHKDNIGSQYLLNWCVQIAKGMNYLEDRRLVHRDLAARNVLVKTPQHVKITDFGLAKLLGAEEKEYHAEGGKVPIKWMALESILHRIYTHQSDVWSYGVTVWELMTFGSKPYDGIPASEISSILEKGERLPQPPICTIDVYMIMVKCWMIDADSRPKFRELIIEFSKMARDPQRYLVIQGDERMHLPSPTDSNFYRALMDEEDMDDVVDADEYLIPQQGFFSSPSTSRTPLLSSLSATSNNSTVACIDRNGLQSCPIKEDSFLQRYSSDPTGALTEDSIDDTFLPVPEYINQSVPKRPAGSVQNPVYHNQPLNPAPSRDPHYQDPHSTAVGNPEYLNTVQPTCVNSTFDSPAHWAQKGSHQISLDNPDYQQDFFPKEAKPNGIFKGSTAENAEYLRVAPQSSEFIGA

In general, pIC50 refers to the IC50 on a negative log10 scale, so that one unit is a factor of ten. With `Cc1ccc(Nc2ncnn3ccc(C)c23)cc1O`, the negative logarithm of the IC50 (pIC50) in experiment [1] was 6.47; in experiment [2], under 5.00; in experiment [3] it was 6.57; in experiment [4], 7.01; in experiment [5], 7.22.
The matching figures for `Cc1cc2c(Nc3ccc(F)c(Cl)c3)ncnn2c1`: 6.82, 5.80, 6.29, under 5.60 and under 5.70.
For the molecule `Cc1ccc(Nc2ncnn3cccc23)cc1O`, the negative logarithm of the IC50 (pIC50) in experiment [1] was 6.29; in experiment [2], 5.00; in experiment [4], 6.44; in experiment [5], 5.84.
On to `Cc1ccc(Nc2ncnn3cc(C)c(C)c23)cc1O`, for which the pIC50 in experiment [1] is 6.70; in experiment [2] it was under 5.00; in experiment [4] it was 6.51; in experiment [5] it was 7.70.
In the case of `Cc1ccc2c(Nc3ccc(F)c(Cl)c3)ncnn12`, the negative logarithm of the IC50 (pIC50) is 5.49 in experiment [1]; under 5.00 in experiment [2]; under 5.60 in experiment [3]; under 5.60 in experiment [4]; under 5.70 in experiment [5].
For `Cc1ccc(Nc2ncnn3c(C)ccc23)cc1O`, the pIC50 was 4.53 in experiment [1]; under 5.00 in experiment [2]; 7.00 in experiment [3]; 6.32 in experiment [4]; under 5.00 in experiment [5].
On to `Cc1ccn2ncnc(Nc3ccc(F)c(Cl)c3)c12`, for which the pIC50 in experiment [1] is 7.00; in experiment [2] it was 5.51; in experiment [3], 6.22; in experiment [4], under 5.60; in experiment [5], under 5.00.
`Cc1cc2c(Nc3ccc(C)c(O)c3)ncnn2c1`: the pIC50 in experiment [1] was 6.19; in experiment [2], under 5.00; in experiment [3] it was 6.19; in experiment [4], 6.67; in experiment [5] it was 6.40.
Consider `Fc1ccc(Nc2ncnn3cccc23)cc1Cl`, for which the negative-log IC50 (pIC50) in experiment [1] is 6.96; in experiment [2], 5.74; in experiment [3], 6.46; in experiment [4], under 5.60; in experiment [5], under 5.00.
